Reference: ChEMBL document CHEMBL4316593 (Eur J Med Chem, 2019)
Active and inactive are the calls of the source. No cut-off for these calls is given here.

Experiments:
U-87 MG [1] = test: Induction of apoptosis in human U87 cells assessed as change in CAPN2 gene expression at cytotoxic IC50 measured after 48 hrs […] relative to control; assay type: functional, U-87MG ATCC
Summary of the method: (§1)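 U87 cells grown in MEM with 10% FBS at 37°C, 5% CO2. Cells exposed to IC50 of test compound for 48 hrs, alongside untreated and cisplatin controls, each condition in triplicate. RNA isolated and profiled; differential expression called with DESeq2 (q-value < 0.05, fold change > 1.5), fold change versus untreated.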

[2] = Inhibition of RTK/PI3K/AKT/mTOR signaling in human U87 cells assessed as down regulation of TOMM34 gene expression at cytotoxic IC50 measured after 48 hrs relative to control; assay type: cell-based; settings: U-87MG ATCC
Summary of the method: (§2)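 Cells were exposed for 48hrs at 37°C in humidified 5% CO₂ to the compound at its previously determined IC₅₀, with Cisplatin at its IC₅₀ and an untreated negative control alongside. Each condition was run in triplicate. RNA was isolated from all samples by the same protocol. Genes were called differentially expressed by DESeq2 at q-value < 0.05 and fold change > 1.5.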

[3] = Inhibition of RTK/PI3K/AKT/mTOR signaling in human U87 cells assessed as down regulation of DHX30 gene expression at cytotoxic IC50 measured after 48 hrs relative to control; assay type: cell-based; settings: U-87MG ATCC; summary of the method: as §1
[4] = Inhibition of RTK/PI3K/AKT/mTOR signaling in human U87 cells assessed as down regulation of SOD2 gene expression at cytotoxic IC50 measured after 48 hrs relative to control; assay type: cell-based; settings: U-87MG ATCC; summary of the method: as §2
[5] = Inhibition of RTK/PI3K/AKT/mTOR signaling in human U87 cells assessed as down regulation of SIDT2 gene expression at cytotoxic IC50 measured after 48 hrs relative to control; assay type: cell-based; settings: U-87MG ATCC; summary of the method: as §2
[6] = Inhibition of RTK/PI3K/AKT/mTOR signaling in human U87 cells assessed as down regulation of NXF1 gene expression at cytotoxic IC50 measured after 48 hrs relative to control; assay type: cell-based; settings: U-87MG ATCC; summary of the method: as §2
[7] = Inhibition of RTK/PI3K/AKT/mTOR signaling in human U87 cells assessed as down regulation of WDR62 gene expression at cytotoxic IC50 measured after 48 hrs relative to control; assay type: cell-based; settings: U-87MG ATCC; summary of the method: as §2
[8] = Inhibition of RTK/PI3K/AKT/mTOR signaling in human U87 cells assessed as up regulation of MYC gene expression at cytotoxic IC50 measured after 48 hrs relative to control; assay type: cell-based; settings: U-87MG ATCC; summary of the method: as §2
[9] = Inhibition of RTK/PI3K/AKT/mTOR signaling in human U87 cells assessed as up regulation of GGA2 gene expression at cytotoxic IC50 measured after 48 hrs relative to control; assay type: cell-based; settings: U-87MG ATCC; summary of the method: as §2
[10] = Inhibition of RTK/PI3K/AKT/mTOR signaling in human U87 cells assessed as down regulation of HELLS gene expression at cytotoxic IC50 measured after 48 hrs relative to control; assay type: cell-based; settings: U-87MG ATCC; summary of the method: as §1
U-87 MG [11] = test: Induction of apoptosis in human U87 cells assessed as decrease in caspase-3/7 activation at cytotoxic IC50 measured after 5 hrs by caspase-glo 3/7 luminescence assay relative to control; assay type: functional, U-87MG ATCC; parameters: scale not given: the % may be the effect or the level left
Summary of the method: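 Cells grown overnight in 96-well format, then given IC50 for 5 hrs at 37°C, 5% CO2, with negative, positive and blank (medium+DMSO+dye) wells. Equilibrated 30 min at room temperature, Caspase-Glo 3/7 reagent added 1:1 in the dark, luminescence read at 1 hr. Fold change = (test−blank)/(control−blank). Triplicate measurements, at least two independent experiments.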

U-87 MG [12] = test: Induction of DNA damage in human U87 cells assessed as change in PIDD1 gene expression at cytotoxic IC50 measured after 48 hrs […] relative to control; assay type: functional, U-87MG ATCC
Summary of the method: (§3)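 U87 expression profiling. Cells incubated 48hrs at 37°C, 5% CO₂ with the IC₅₀ concentration, alongside a cisplatin and an untreated control, in triplicate. RNA was isolated by one common protocol and profiled. DEGs were called with DESeq2 (q < 0.05, fold change > 1.5) and expressed as fold change versus untreated.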

U-87 MG [13] = test: Induction of apoptosis in human U87 cells assessed as change in FAS gene expression at cytotoxic IC50 measured after 48 hrs […] relative to control; assay type: functional, U-87MG ATCC; summary of the method: as §1
[14] = Inhibition of RTK/PI3K/AKT/mTOR signaling in human U87 cells assessed as up regulation of ral guanine nucleotide dissociation stimulator gene expression at cytotoxic IC50 measured after 48 hrs relative to control; assay type: cell-based; settings: U-87MG ATCC
[15] = Inhibition of RTK/PI3K/AKT/mTOR signaling in human U87 cells assessed as up regulation of solute carrier family 12 member 9 gene expression at cytotoxic IC50 measured after 48 hrs relative to control; assay type: cell-based; settings: U-87MG ATCC
LN-229 = test: Cell cycle arrest in human LN229 cells assessed as accumulation at G1/S-phase at cytotoxic IC50 measured after 48 hrs by propidium iodide staining based fluorescence cell imaging analysis; assay type: functional
Summary of the method: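 Cell cycle by PI staining. Cells seeded at 1×10^6 and grown overnight at 37°C, 5% CO₂, then exposed for 48hrs at their IC₅₀ concentration, with DMSO and cisplatin controls. Cells were trypsinized, washed in cold PBS and fixed in 70% ethanol at 4°C for 30 min. They were stained with PI in Triton X-100/RNase for 15 min at 37°C and imaged by fluorescence microscopy. Reported as mean ± S.E.M of triplicates.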

[16] = Inhibition of RTK/PI3K/AKT/mTOR signaling in human U87 cells assessed as up regulation of platelet derived growth factor C gene expression at cytotoxic IC50 measured after 48 hrs relative to control; assay type: cell-based
[17] = Inhibition of RTK/PI3K/AKT/mTOR signaling in human U87 cells assessed as up regulation of NARS gene expression at cytotoxic IC50 measured after 48 hrs relative to control; assay type: cell-based; settings: U-87MG ATCC; summary of the method: as §2
[18] = Inhibition of RTK/PI3K/AKT/mTOR signaling in human U87 cells assessed as up regulation of CPLX1 gene expression at cytotoxic IC50 measured after 48 hrs relative to control; assay type: cell-based; settings: U-87MG ATCC; summary of the method: as §2
[19] = Inhibition of RTK/PI3K/AKT/mTOR signaling in human U87 cells assessed as up regulation of EPS8 like 2 gene expression at cytotoxic IC50 measured after 48 hrs relative to control; assay type: cell-based; settings: U-87MG ATCC; summary of the method: as §2
[20] = Inhibition of RTK/PI3K/AKT/mTOR signaling in human U87 cells assessed as up regulation of MRG domain binding protein gene expression at cytotoxic IC50 measured after 48 hrs relative to control; assay type: cell-based; settings: U-87MG ATCC; summary of the method: as §2
U-87 MG [21] = test: Cell cycle arrest in human U87 cells assessed as change in MYC gene expression at cytotoxic IC50 measured after 48 hrs […] relative to control; assay type: functional, U-87MG ATCC; summary of the method: as §3
[22] = Inhibition of RTK/PI3K/AKT/mTOR signaling in human U87 cells assessed as up regulation of keratinocyte associated protein 3 gene expression at cytotoxic IC50 measured after 48 hrs relative to control; assay type: cell-based
U-87 MG [23] = test: Cell cycle arrest in human U87 cells assessed as change in E2F2 gene expression at cytotoxic IC50 measured after 48 hrs […] relative to control; assay type: functional, U-87MG ATCC; summary of the method: as §3
[24] = Inhibition of RTK/PI3K/AKT/mTOR signaling in human U87 cells assessed as down regulation of BRMS1 gene expression at cytotoxic IC50 measured after 48 hrs relative to control; assay type: cell-based; settings: U-87MG ATCC; summary of the method: as §1

In the case of `CC(=O)C(=NNc1ccccc1C#N)C(C)=O`, the log2FC (U-87 MG [1]) was -1.189, the log2FC [2] was -1.47 and the log2FC [3] was -0.431. The log2FC [4] was -0.617, the log2FC [5] was -0.671 and the log2FC [6] was -1.44. It also gave a log2FC [7] of -1.86, a log2FC [8] of 0.54 and a log2FC [9] of 0.505. For the same compound, the log2FC [10] was -1.06, the Activity (U-87 MG [11]) was 60.2% and the “fold change (FC)” value (U-87 MG [12]) was 2.467. For the same compound, the log2FC (U-87 MG [13]) was 3.514, the log2FC [14] was 0.685 and the log2FC [15] was 0.907. The Activity (LN-229) was “Active”, the log2FC [16] was 0.883 and the log2FC [17] was 0.53. For the same compound, the log2FC [18] was 1.75, the log2FC [19] was 0.818 and the log2FC [20] was 0.97. For the same compound, the “fold change (FC)” value (U-87 MG [21]) was -1.478, the log2FC [22] was 1.03 and the “fold change (FC)” value (U-87 MG [23]) was 2.384. For the same compound, the log2FC [24] was -0.813.
